Results of several laboratories.
Each line is one published result; the experiments were not run side by side.

| SMILES | assay | test system | conditions | measurement | result |
| --- | --- | --- | --- | --- | --- |
| COCC(=O)N1CCC[C@H](C(=O)NCc2nc(-c3ccc(C#N)cc3)cs2)C1 | metabolic stability | male Sprague-Dawley rat, liver microsomes | 0.5 µM | scaled CLint | 30 mL/min/kg |
| Cc1cc(S(=O)(=O)NC2CC(N3CC[C@@H](OC4CN(c5cccc6c5n(C)c(=O)n6C5CCC(=O)NC5=O)C4)[C@H](F)C3)C2)ccc1Nc1ncc(C(F)(F)F)c(N2CCC[C@](C)(O)C2)n1 (stereo partly shown) | metabolic stability | human, liver microsomes | 1 µM | scaled CLint | 28 mL/min/kg |
| c1cc(-c2ccc3ncnc(NC4CCOCC4)c3c2)cc(N2CCOCC2)c1 | shake flask | aqueous buffer | pH 7.4 | logD | 3.3 |
| c1ccc(Oc2ccc(Nc3c4c(nc5ccccc35)CCC4)cc2)cc1 | HPLC |  | pH 7.4 | chromatographic logD | > 5.3 |
| FC(F)(F)c1cc(Nc2ncnc3ccc(-c4cccc(N5CCOCC5)c4)cc23)ccc1Cl | shake flask | aqueous buffer | pH 7.4 | logD | > 4.1 |
| CCOCC(=O)N1CCC[C@H](C(=O)NCc2nc(-c3ccc(C)nc3)cs2)C1 | metabolic stability | human, liver microsomes | 0.5 µM | scaled CLint | 11 mL/min/kg |
| CC1(C)NC(=O)N(c2cccc(C(F)(F)F)n2)C1=O | HPLC |  | pH 7.4 | chromatographic logD | 1.6 |
| COCC(=O)N1CCC[C@H](C(=O)NCc2nc(-c3ccccc3)cs2)C1 | metabolic stability | human, hepatocytes | 0.5 µM | scaled CLint | 29 mL/min/kg |
| CC1(C)NC(=O)N(c2cc(C(F)(F)F)c(F)cc2C#N)C1=O | HPLC |  | pH 7.4 | chromatographic logD | 2.8 |
| Clc1ccc(Nc2ncnc3ccc(-c4cccc(N5CCOCC5)c4)cc23)cc1Cl | shake flask | aqueous buffer | pH 7.4 | logD | > 4.2 |
| CNS(=O)(=O)c1ccc(Nc2ncc(C(F)(F)F)c(N3CCC[C@](C)(O)C3)n2)c(C)c1 | metabolic stability | human, liver microsomes | 1 µM | scaled CLint | 29 mL/min/kg |
| O=C1NC2(CCS(=O)(=O)CC2)C(=O)N1c1ccc(F)c(C(F)(F)F)c1 | HPLC |  | pH 7.4 | chromatographic logD | 2.6 |
| CN1CCN(c2cccc(-c3ccc4ncnc(Nc5ncco5)c4c3)c2)CC1 | shake flask | aqueous buffer | pH 7.4 | logD | 3.3 |
| C[C@H]1[C@@H](C(=O)NCc2nc(-c3ccc(C#N)cc3)cs2)CCCN1C(=O)[C@H]1CCC(=O)O1 | metabolic stability | male Sprague-Dawley rat, liver microsomes | 0.5 µM | microsomal CLint | 24 µL/min/mg |
| C[C@@H](Oc1ccc(S(C)(=O)=O)cc1C(=O)N1C[C@@H]2C[C@]2(c2cc(C(F)(F)F)on2)C1)C(F)(F)F |  | human, plasma | oral, 10 mg, single dose, fasted | CL/F | 82.9 mL/min |
| CNS(=O)(=O)c1ccc(Nc2ncc(C(F)(F)F)c(N3CCC(C)(O)CC3)n2)c(C)c1 | metabolic stability | human, liver microsomes | 1 µM | scaled CLint | 48 mL/min/kg |

| SMILES | assay | test system | conditions | measurement | result |
| --- | --- | --- | --- | --- | --- |
| NCCOCC(=O)N1CCC[C@H](C(=O)NCc2nc(-c3ccc(C(F)(F)F)cc3)cs2)C1 | metabolic stability | male Sprague-Dawley rat, liver microsomes | 0.5 µM | microsomal CLint | < 3 µL/min/mg |
| Cc1cc(S(=O)(=O)NC2CC(N3CCN(CC4CCN(c5cccc6c5n(C)c(=O)n6C5CCC(=O)NC5=O)CC4)C4(CC4)C3)C2)ccc1Nc1ncc(C(F)(F)F)c(N2CCC[C@](C)(O)C2)n1 (stereo partly shown) | metabolic stability | human, liver microsomes | 1 µM | scaled CLint | 34 mL/min/kg |
| COc1ccc2c(c1)CN(C(=O)CCN1CCC(Cc3ccccc3)CC1)CC[S@@+]2[O-] |  | male human, plasma | intravenous, 0.6 mg/kg, healthy volunteers | clearance | 175 mL/min |
| Cc1cc(S(=O)(=O)N[C@H]2CC[C@H](CN3CCN(c4cccc(NC5CCC(=O)NC5=O)c4)CC3)CC2)ccc1Nc1ncc(C(F)(F)F)c(N2CCC[C@](C)(O)C2)n1 (stereo partly shown) | metabolic stability | human, liver microsomes | 1 µM | scaled CLint | < 14 mL/min/kg |
| OC[C@H]1O[C@@H](c2cc(Cc3ccc(C4CC4)cc3)c(Cl)c3c2CCO3)[C@H](O)[C@@H](O)[C@@H]1O |  | human, plasma | oral, 0.3 mg, single dose, fasted | CL/F | 157 mL/min |
| CCC(F)(F)c1cc(N2C(=O)NC(C)(C)C2=O)ccc1F | HPLC |  | pH 7.4 | chromatographic logD | 2.9 |
| CNS(=O)(=O)c1ccc(Nc2ncc(C(F)(F)F)c([C@H]3CC[C@@](C)(O)CC3)n2)c(C)c1 | metabolic stability | human, liver microsomes | 1 µM | scaled CLint | < 14 mL/min/kg |
| CC1(C(F)F)NC(=O)N(c2ccc(F)c(C(F)(F)F)c2)C1=O (stereo not shown) | HPLC |  | pH 7.4 | chromatographic logD | 3.2 |
| Cc1cc(S(=O)(=O)N[C@]2(C)C[C@@H](N3CCN(CC4CCN(c5ccc6c(c5F)n(C)c(=O)n6C5CCC(=O)NC5=O)CC4)CC3)C2)ccc1Nc1ncc(C(F)(F)F)c(N2CCC[C@](C)(O)C2)n1 (stereo partly shown) | metabolic stability | human, liver microsomes | 1 µM | scaled CLint | 120 mL/min/kg |
| CC(C)(N)COCC(=O)N1CCC[C@H](C(=O)NCc2nc(-c3ccc(C(F)(F)F)cc3)cs2)C1 | metabolic stability | human, liver microsomes | 0.5 µM | scaled CLint | < 4 mL/min/kg |
| CC(C)n1c(C2CCNCC2)nc2c([N+](=O)[O-])c(Br)c(Br)cc21 |  | human, urine | oral, 50 mg, single dose | renal clearance | 14.5 mL/min |
| CC1(C)NC(=O)N(c2ccc(F)c(F)c2)C1=O | HPLC |  | pH 7.4 | chromatographic logD | 1.8 |
| CCONC(=O)N1CCC[C@H](C(=O)N[C@@H](C)c2nc(-c3ccc(C#N)cc3)cs2)C1 | metabolic stability | male Sprague-Dawley rat, liver microsomes | 0.5 µM | microsomal CLint | 36 µL/min/mg |
| CC1(C)NC(=O)N(c2ccc(F)c(Br)c2)C1=O | HPLC |  | pH 7.4 | chromatographic logD | 2.4 |
| CCOCC(=O)N1CCC[C@H](C(=O)NCc2nc(-c3ccc(C#N)nc3)cs2)C1 | metabolic stability | male Sprague-Dawley rat, liver microsomes | 0.5 µM | microsomal CLint | 11 µL/min/mg |
